Source: ChEMBL document CHEMBL3576847, “Discovery of 1-(3,3-dimethylbutyl)-3-(2-fluoro-4-methyl-5-(7-methyl-2-(methylamino)pyrido[2,3-d]pyrimidin-6-yl)phenyl)urea (LY3009120) as a pan-RAF inhibitor with minimal paradoxical activation and activity against BRAF or RAS mutant tumor cells” (J Med Chem, 2015)
≈ marks a conversion by molar mass, not a printed value. Calls of active or inactive are those of the source. The calls are words filed in the database; no cut-off is given here.

Columns and labels:
[1] = molecular target: GTPase KRas (Homo sapiens, UniProt P01116, G13D); assay: Inhibition of KRAS G13D mutant in human HCT116 cells assessed as inhibition of ERK phosphorylation by ELISA; format: cell-based, HCT-116
Outline: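 HCT116 cells (KRAS G13D, BRAF WT; RAF signalling via CRAF) were treated with compound, and the change in cellular phospho-ERK was measured. IC50 was taken as the concentration inhibiting phospho-ERK.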

[2] = molecular target: Vascular endothelial growth factor receptor 2 (Homo sapiens, UniProt P35968); assay: Inhibition of KDR (unknown origin)
[3] = molecular target: Dual specificity mitogen-activated protein kinase kinase; MEK1/2 (Homo sapiens, UniProt P36507+Q02750); assay: Inhibition of MEK (unknown origin)
[4] = molecular target: Serine/threonine-protein kinase A-Raf (Homo sapiens, UniProt P10398); assay: Competitive binding affinity to ARAF in human A375 cells after 15 mins in presence of ATP analogue; format: cell-based, A-375
[5] = Paradoxical activation of RAS/RAF/MEK signaling pathway in human HCT116 cells expressing wild type BRAF assessed as ERK phosphorylation at 0.34 to 20000 nM; format: cell-based; conditions: HCT-116
[6] = system: A-375; assay: cells; conditions: Homo sapiens, A-375, 72 h
[7] = system: HCT-116; assay: cells; conditions: Homo sapiens, HCT-116, 67 h
[8] = molecular target: T1, Serine/threonine-protein kinase B-raf (Homo sapiens, UniProt P15056, V600E); assay: Inhibition of recombinant BRAF V600E mutant (unknown origin) assessed as ADP formation measured for 5 hrs by pyruvate kinase/lactate dehydrogenase coupled assay in presence of ATP, MEK1, NADH
[9] = molecular target: Serine/threonine-protein kinase B-raf (Homo sapiens, UniProt P15056); assay: Inhibition of wild type BRAF (unknown origin) assessed as ADP formation measured for 5 hrs by pyruvate kinase/lactate dehydrogenase coupled assay in presence of ATP, MEK1, NADH
[10] = molecular target: RAF proto-oncogene serine/threonine-protein kinase (Homo sapiens, UniProt P04049); assay: Inhibition of wild type CRAF (unknown origin) assessed as ADP formation measured for 5 hrs by pyruvate kinase/lactate dehydrogenase coupled assay in presence of ATP, MEK1, PEP, NADH
[11] = molecular target: T1, Serine/threonine-protein kinase B-raf; assay: Inhibition of BRAF V600E mutant in human A375 cells assessed as inhibition of ERK phosphorylation measured after 72 hrs by ELISA assay; format: cell-based, A-375
[12] = Clearance in po dosed rat administered as suspension; format: ADME, organism-based; conditions: in vivo
[13] = Clearance in po dosed dog administered as suspension; format: ADME, organism-based, Canis lupus familiaris; conditions: in vivo
[14] = Oral bioavailability in rat administered as suspension; format: ADME, organism-based; conditions: in vivo
[15] = Oral bioavailability in dog administered as suspension; format: ADME, organism-based, Canis lupus familiaris; conditions: in vivo
[16] = Solubility of the compound in simulated fed intestinal fluid; format: ADME
[17] = Solubility of the compound in simulated fasted intestinal fluid; format: ADME
[18] = system: Mus musculus; assay: In vivo inhibition of BRAF V600E mutant in human A375 cells xenografted in po dosed athymic nu/nu mouse assessed as inhibition of ERK phosphorylation after 2 hrs by ELISA; format: functional; conditions: A-375, po
[19] = system: Mus musculus; assay: In vivo inhibition of BRAF V600E mutant in human A375 cells xenografted in po dosed athymic nu/nu mouse assessed as plasma concentration required to inhibit ERK phosphorylation by 50% after 2 hrs by ELISA; format: functional, A-375
[20] = system: Mus musculus; assay: In vivo inhibition of BRAF V600E mutant in human A375 cells xenografted in po dosed athymic nu/nu mouse assessed as plasma concentration required to inhibit ERK phosphorylation by 80% after 2 hrs by ELISA; format: functional, A-375
[21] = system: Mus musculus; assay: Toxicity in athymic nu/nu mouse xenografted with human HT-29 cells assessed as body weight loss at 10 to 20 mg/kg, po bid administered for 28 days; format: organism-based; conditions: in vivo, 672 h
Outline: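 HT-29 (BRAF V600E) xenograft mice dosed orally for 28 days; body weight loss monitored.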

[22] = species: Rattus norvegicus; assay: Toxicity in rat assessed as inflammation; format: organism-based; conditions: in vivo
[23] = species: Rattus norvegicus; assay: Toxicity in rat assessed as hyperbilirubinemia; format: organism-based; conditions: in vivo
[24] = species: Rattus norvegicus; assay: Toxicity in rat assessed as skeletal muscle degeneration; format: organism-based; conditions: in vivo
[25] = species: Rattus norvegicus; assay: Toxicity in rat assessed as bone marrow hypocellularity; format: organism-based; conditions: in vivo
[26] = species: Canis familiaris; assay: Toxicity in dog assessed as inflammation; format: organism-based, Canis lupus familiaris; conditions: in vivo
[27] = species: Canis familiaris; assay: Toxicity in dog assessed as hyperbilirubinemia; format: organism-based, Canis lupus familiaris; conditions: in vivo
[28] = species: Canis familiaris; assay: Toxicity in dog assessed as skeletal muscle degeneration; format: organism-based, Canis lupus familiaris; conditions: in vivo
[29] = species: Canis familiaris; assay: Toxicity in dog assessed as bone marrow hypocellularity; format: organism-based, Canis lupus familiaris; conditions: in vivo
[30] = system: Mus musculus; assay: In vivo inhibition of BRAF V600E mutant in human HT-29 cells xenografted in athymic nu/nu mouse assessed as inhibition of ERK phosphorylation at 10 to 20 mg/kg, po bid administered for 28 days by Western blot analysis; format: functional, organism-based
Outline: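 HT-29 (BRAF V600E) xenografts in mice, oral dosing for 28 days; after dosing, tumors from individual animals analysed for phospho-ERK by Western blot.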

[31] = system: Mus musculus; assay: In vivo inhibition of BRAF V600E mutant in human HT-29 cells xenografted in po dosed athymic nu/nu mouse assessed as inhibition of ERK phosphorylation administered as bid for 28 days by Western blot

Chain of Serine/threonine-protein kinase B-raf (Homo sapiens, UniProt P15056) (P15056 whole entry): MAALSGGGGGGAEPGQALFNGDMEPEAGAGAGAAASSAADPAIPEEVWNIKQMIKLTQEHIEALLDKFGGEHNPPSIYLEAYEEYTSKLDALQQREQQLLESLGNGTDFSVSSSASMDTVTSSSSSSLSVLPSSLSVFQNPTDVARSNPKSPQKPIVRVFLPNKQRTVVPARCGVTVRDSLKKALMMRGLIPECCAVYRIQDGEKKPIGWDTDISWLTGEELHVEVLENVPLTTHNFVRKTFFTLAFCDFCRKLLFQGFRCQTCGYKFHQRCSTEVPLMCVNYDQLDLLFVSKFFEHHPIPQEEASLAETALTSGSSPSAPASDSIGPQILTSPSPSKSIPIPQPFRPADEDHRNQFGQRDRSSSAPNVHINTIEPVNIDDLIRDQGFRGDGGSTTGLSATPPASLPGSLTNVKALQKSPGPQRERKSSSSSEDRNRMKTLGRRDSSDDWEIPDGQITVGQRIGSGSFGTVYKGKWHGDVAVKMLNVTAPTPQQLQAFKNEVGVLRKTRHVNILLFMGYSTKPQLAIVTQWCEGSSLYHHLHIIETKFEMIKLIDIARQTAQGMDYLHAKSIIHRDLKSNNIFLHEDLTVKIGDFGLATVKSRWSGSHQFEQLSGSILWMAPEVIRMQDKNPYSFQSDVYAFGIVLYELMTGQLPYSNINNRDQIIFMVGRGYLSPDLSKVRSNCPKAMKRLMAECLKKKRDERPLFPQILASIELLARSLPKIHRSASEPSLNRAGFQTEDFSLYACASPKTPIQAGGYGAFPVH
Chain of Vascular endothelial growth factor receptor 2 (P35968 whole entry): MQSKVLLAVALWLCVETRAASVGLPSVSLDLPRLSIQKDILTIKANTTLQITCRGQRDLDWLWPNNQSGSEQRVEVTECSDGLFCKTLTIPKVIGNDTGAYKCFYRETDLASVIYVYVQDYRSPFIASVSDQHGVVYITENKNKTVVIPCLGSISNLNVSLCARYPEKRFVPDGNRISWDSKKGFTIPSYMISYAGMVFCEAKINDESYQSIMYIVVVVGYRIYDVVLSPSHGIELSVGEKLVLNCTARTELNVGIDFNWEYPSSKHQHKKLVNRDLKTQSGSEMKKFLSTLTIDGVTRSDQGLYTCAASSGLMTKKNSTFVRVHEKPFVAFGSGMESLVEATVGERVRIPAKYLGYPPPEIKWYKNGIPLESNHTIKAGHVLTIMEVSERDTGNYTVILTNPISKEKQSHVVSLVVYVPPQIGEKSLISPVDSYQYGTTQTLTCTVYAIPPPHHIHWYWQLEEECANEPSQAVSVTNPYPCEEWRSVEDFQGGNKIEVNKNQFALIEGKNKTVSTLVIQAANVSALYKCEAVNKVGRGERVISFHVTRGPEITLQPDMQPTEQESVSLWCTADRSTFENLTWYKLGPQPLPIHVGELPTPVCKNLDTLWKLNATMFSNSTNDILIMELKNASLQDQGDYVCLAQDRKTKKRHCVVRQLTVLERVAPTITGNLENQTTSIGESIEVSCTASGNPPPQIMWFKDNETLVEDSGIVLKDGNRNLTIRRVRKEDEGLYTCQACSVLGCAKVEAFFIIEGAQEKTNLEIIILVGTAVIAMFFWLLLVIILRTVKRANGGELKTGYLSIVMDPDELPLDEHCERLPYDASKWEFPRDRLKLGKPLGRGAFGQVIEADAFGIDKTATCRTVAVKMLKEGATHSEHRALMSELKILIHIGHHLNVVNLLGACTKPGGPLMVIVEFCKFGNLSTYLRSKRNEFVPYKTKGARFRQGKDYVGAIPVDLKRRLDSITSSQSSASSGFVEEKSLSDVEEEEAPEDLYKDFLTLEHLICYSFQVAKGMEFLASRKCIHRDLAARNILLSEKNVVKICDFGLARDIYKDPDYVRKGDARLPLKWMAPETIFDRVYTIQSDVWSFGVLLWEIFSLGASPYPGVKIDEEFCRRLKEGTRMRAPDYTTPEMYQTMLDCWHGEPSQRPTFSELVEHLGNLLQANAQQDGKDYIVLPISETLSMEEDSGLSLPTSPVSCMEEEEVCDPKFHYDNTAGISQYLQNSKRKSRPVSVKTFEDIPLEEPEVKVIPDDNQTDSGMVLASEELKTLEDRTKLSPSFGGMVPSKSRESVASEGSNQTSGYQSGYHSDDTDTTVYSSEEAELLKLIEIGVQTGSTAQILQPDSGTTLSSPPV
T1 sequence (P15056 2-766 V600E limits assumed): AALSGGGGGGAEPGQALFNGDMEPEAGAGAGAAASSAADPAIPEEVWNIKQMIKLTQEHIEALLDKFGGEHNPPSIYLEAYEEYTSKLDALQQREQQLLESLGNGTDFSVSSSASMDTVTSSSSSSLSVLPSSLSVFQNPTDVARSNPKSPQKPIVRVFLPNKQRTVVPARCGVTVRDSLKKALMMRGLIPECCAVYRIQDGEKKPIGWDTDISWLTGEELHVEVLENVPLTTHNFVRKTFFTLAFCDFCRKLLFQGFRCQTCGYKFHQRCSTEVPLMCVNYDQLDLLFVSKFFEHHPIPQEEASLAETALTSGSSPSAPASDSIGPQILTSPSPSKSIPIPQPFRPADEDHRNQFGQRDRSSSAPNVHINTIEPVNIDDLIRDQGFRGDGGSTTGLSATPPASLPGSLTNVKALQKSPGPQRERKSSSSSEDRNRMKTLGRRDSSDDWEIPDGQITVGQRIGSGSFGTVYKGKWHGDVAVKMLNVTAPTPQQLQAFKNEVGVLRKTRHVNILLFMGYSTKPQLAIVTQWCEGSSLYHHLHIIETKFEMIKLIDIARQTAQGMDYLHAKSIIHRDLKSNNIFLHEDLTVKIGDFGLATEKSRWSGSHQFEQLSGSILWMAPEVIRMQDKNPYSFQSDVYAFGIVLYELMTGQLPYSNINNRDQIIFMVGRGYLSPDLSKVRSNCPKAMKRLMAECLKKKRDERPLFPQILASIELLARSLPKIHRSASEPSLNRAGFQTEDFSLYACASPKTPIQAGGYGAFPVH
Chain of RAF proto-oncogene serine/threonine-protein kinase (P04049 whole entry): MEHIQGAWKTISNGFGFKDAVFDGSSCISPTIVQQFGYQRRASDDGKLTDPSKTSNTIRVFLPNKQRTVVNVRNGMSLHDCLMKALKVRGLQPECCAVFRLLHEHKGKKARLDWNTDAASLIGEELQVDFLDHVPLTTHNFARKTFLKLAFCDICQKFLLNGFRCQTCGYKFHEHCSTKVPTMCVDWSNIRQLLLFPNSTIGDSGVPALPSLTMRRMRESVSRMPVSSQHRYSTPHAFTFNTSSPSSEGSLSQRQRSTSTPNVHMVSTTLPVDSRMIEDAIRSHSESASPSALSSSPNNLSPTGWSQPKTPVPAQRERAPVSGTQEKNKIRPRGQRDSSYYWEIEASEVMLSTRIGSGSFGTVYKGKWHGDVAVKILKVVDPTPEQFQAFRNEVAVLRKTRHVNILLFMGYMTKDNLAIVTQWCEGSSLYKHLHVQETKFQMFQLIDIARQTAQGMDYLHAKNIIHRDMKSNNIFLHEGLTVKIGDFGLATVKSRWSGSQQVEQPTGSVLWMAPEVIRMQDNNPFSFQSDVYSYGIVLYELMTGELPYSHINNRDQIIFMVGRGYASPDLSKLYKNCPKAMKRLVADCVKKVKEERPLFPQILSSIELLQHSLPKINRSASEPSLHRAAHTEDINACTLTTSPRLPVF
Chain of GTPase KRas (P01116 whole entry G13D): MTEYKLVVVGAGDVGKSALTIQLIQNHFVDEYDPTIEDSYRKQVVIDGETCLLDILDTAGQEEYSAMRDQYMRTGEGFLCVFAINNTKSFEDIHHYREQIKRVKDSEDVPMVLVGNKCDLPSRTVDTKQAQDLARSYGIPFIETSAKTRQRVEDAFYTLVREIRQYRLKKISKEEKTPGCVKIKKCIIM
Chain of Serine/threonine-protein kinase A-Raf (P10398 whole entry): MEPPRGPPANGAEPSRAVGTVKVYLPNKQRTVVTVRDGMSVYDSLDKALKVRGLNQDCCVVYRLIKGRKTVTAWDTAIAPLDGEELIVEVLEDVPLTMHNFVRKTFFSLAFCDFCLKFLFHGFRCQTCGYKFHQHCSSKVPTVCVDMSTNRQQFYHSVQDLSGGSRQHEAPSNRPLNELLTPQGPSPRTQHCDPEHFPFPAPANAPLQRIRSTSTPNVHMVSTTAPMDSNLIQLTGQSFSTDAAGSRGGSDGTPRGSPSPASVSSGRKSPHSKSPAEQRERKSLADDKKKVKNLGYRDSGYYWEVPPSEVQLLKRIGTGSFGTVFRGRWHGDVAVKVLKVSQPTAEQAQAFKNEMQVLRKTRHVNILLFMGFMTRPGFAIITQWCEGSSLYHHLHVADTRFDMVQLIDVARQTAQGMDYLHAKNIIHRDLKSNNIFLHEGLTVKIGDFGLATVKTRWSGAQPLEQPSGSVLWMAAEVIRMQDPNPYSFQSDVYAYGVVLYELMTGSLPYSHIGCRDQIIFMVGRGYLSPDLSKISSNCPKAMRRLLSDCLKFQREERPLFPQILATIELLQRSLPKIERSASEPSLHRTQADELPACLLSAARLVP

Structure (SMILES) | IC50 [1] | IC50 [2] | IC50 [3] | IC50 [4] | IC50 [6] | IC50 [7] | IC50 [8] | IC50 [9] | IC50 [10] | IC50 [11] | CL/F [12] | CL/F [13] | bioavailability [14] | bioavailability [15] | solubility [16] | solubility [17] | other results
CCCS(=O)(=O)Nc1ccc(F)c(C(=O)c2c[nH]c3ncc(-c4ccc(Cl)cc4)cc23)c1F [VEMURAFENIB] | 16600 nM | 360 nM | 1500 nM | 950 nM | 170 nM | > 10000 nM | – | – | – | – | – | – | – | – | – | – | Activity [5]: Active
CCn1c(=O)c(-c2cc(NC(=O)NCCC(C)(C)C)c(F)cc2C)cc2cnc(NC)cc21 | 120 nM | 25 nM | 2500 nM | – | 34 nM | 130 nM | 4.2 nM | 11 nM | 5.2 nM | 40 nM | – | – | – | – | – | – | –
CCn1c(=O)c(-c2ccc(F)c(NC(=O)Nc3cc(C(C)(C)C)no3)c2)cc2cnc(NC)cc21 | 91 nM | 1.9 nM | 4000 nM | – | 56 nM | 160 nM | 1.2 nM | 10 nM | 2.9 nM | 96 nM | 13 mL/min/kg | 14 mL/min/kg | 28% | 69% | 310 µg/mL (≈ 648 µM) | 41 µg/mL (≈ 85.7 µM) | ED50 [18]: 10.4 mg/kg; ED80 [18]: 20.5 mg/kg; INH [19]: 167 ng/mL; INH [20]: 843 ng/mL; Activity [21]: Non-toxic; Activity [22]: Toxic; Activity [23]: Toxic; Activity [24]: Toxic; Activity [25]: Toxic; Activity [26]: Toxic; Activity [27]: Toxic; Activity [28]: Toxic; Activity [29]: Toxic; inhibition [30]: Active; inhibition [31]: Dose-dependent effect
CC(C)(C)c1nc(-c2cccc(NS(=O)(=O)c3c(F)cccc3F)c2F)c(-c2ccnc(N)n2)s1 [DABRAFENIB] | 5880 nM | – | – | 26 nM | – | – | – | – | – | – | – | – | – | – | – | – | –
CNc1cc2c(cn1)cc(-c1ccc(F)c(NC(=O)Nc3cc(C(C)(C)C)no3)c1)c(=O)n2[C@H]1CCOC1 | 57 nM | 0.46 nM | 2900 nM | – | 6.1 nM | 32 nM | 1 nM | 18 nM | 3.1 nM | 6.8 nM | 50 mL/min/kg | 6 mL/min/kg | < 10% | < 10% | 2 µg/mL (≈ 3.84 µM) | 1 µg/mL (≈ 1.92 µM) | –
CNc1ncc2cc(-c3cc(NC(=O)NCCC(C)(C)C)c(F)cc3C)cnc2n1 | 16 nM | 1900 nM | > 20000 nM | – | 18 nM | 110 nM | 2 nM | 4.4 nM | 1.2 nM | 27 nM | – | – | – | – | – | – | –
